Active and inactive are the calls of the source. The calls are words filed in the database; no cut-off is given here.
What was measured:
[1] = biological target: Baculoviral IAP repeat-containing protein 2 (Homo sapiens) (UniProt Q13490); test: Induction of cIAP1 degradation in human VHL knock-out HG-3 cells at 1 uM incubated for 16 hrs by western blot analysis; type: cell-based
Summary of the method: (§1)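 HG3 cells expressing Cas9 (lentiviral, blasticidin-selected) transduced with sgRNA against VHL or control luciferase (≥95% tomato-positive by FACS at 48 h); treated 1 μM for 16 h; lysed, SDS-PAGE, PVDF immunoblot with ECL detection, bands quantified by densitometry.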

[2] = biological target: T1, von Hippel-Lindau disease tumor suppressor/Baculoviral IAP repeat-containing protein 2 (Homo sapiens) (UniProt Q13490+P40337); test: PROTAC activity at VHL/IAP in human HG-3 cells harboring wild type VHL assessed as induction of cIAP1 degradation at 1 uM incubated for 16 hrs by western blot analysis; type: cell-based; summary of the method: as §1
[3] = biological target: T2, von Hippel-Lindau disease tumor suppressor/E3 ubiquitin-protein ligase XIAP (Homo sapiens) (UniProt P98170+P40337); test: PROTAC activity at VHL/IAP in human HG-3 cells harboring wild type VHL assessed as induction of XIAP degradation at 1 uM incubated for 16 hrs by western blot analysis; type: cell-based; summary of the method: as §1
[4] = biological target: T3, Protein cereblon/E3 ubiquitin-protein ligase XIAP (Homo sapiens) (UniProt P98170+Q96SW2); test: PROTAC activity at CRBN/IAP in human MM1.S cells assessed as induction of XIAP degradation by measuring remaining protein level at 0.1 uM incubated for 16 hrs by western blot analysis; type: cell-based
Summary of the method: (§2)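 MM.1S cells treated 16 h at the stated concentration. Lysed, run on SDS-PAGE and transferred to PVDF. Probed with primary antibodies overnight at 4 °C, then HRP secondaries, with ECL detection. Band densitometry normalized to loading control and to DMSO-treated cells. Averages of at least three independent experiments.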

[5] = biological target: Protein cereblon-IAP (Homo sapiens) (UniProt P98170+Q13489+Q13490+Q96SW2); test: PROTAC activity at CRBN/IAP in human MM1.S cells assessed as induction of CRBN degradation by measuring remaining protein level at 0.1 uM incubated for 16 hrs by western blot analysis; type: cell-based; summary of the method: as §2
[6] = biological target: Protein cereblon/Baculoviral IAP repeat-containing protein 3 (Homo sapiens) (UniProt Q13489+Q96SW2); test: PROTAC activity at CRBN/IAP in human MM1.S cells assessed as induction of cIAP2 degradation by measuring remaining protein level at 0.1 uM incubated for 16 hrs by western blot analysis; type: cell-based; summary of the method: as §2
[7] = biological target: Protein cereblon/Baculoviral IAP repeat-containing protein 2 (Homo sapiens) (UniProt Q13490+Q96SW2); test: PROTAC activity at CRBN/IAP in human MM1.S cells assessed as induction of cIAP1 degradation by measuring remaining protein level at 0.1 uM incubated for 16 hrs by western blot analysis; type: cell-based; summary of the method: as §2
[8] = biological target: T4, von Hippel-Lindau disease tumor suppressor/IAP (Homo sapiens) (UniProt P98170+Q13489+Q13490+P40337); test: PROTAC activity at VHL/IAP in human MM1.S cells assessed as induction of VHL30 degradation at 1 uM incubated for 16 hrs by western blot analysis; type: cell-based; summary of the method: as §2
[9] = biological target: T5, von Hippel-Lindau disease tumor suppressor/Baculoviral IAP repeat-containing protein 3 (Homo sapiens) (UniProt Q13489+P40337); test: PROTAC activity at VHL/IAP in human MM1.S cells assessed as induction of cIAP2 degradation at 0.1 to 1 uM incubated for 16 hrs by western blot analysis; type: cell-based; conditions: dose 0.1-1 µM
Summary of the method: (§3)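 MM.1S cells (RPMI-1640, 10% FBS, 1% pen/strep, 1% L-glutamine, 37 °C, 5% CO2) exposed to compound or DMSO for 16 h. Lysed in IP lysis buffer, SDS-PAGE, PVDF transfer, primary antibody overnight at 4 °C, HRP secondary, ECL detection. Bands quantified densitometrically, normalized to loading control and DMSO, reported as remaining protein; at least three independent experiments.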

[10] = biological target: T1, von Hippel-Lindau disease tumor suppressor/Baculoviral IAP repeat-containing protein 2 (Homo sapiens); test: PROTAC activity at VHL/IAP in human MM1.S cells assessed as induction of cIAP1 degradation at 0.1 to 1 uM incubated for 16 hrs by western blot analysis; type: cell-based; conditions: dose 0.1-1 µM; summary of the method: as §3
[11] = biological target: T2, von Hippel-Lindau disease tumor suppressor/E3 ubiquitin-protein ligase XIAP (Homo sapiens); test: PROTAC activity at VHL/IAP in human MM1.S cells assessed as induction of XIAP degradation at 0.1 to 1 uM incubated for 16 hrs by western blot analysis; type: cell-based; conditions: dose 0.1-1 µM; summary of the method: as §2
[12] = biological target: T4, von Hippel-Lindau disease tumor suppressor/IAP (Homo sapiens); test: PROTAC activity at VHL/IAP in human MM1.S cells assessed as induction of VHL30 degradation by measuring remaining protein level at 0.1 uM incubated for 16 hrs by western blot analysis; type: cell-based; summary of the method: as §2
[13] = test system: RPMI-8226; test: Cytotoxicity against human RPMI-8226 cells assessed as reduction in cell viability measured after 96 hrs in presence of TNF-alpha by CellTiter-Glo luminescent assay; type: functional, cell-based; conditions: RPMI-8226, 96 h
Summary of the method: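 Cells kept in RPMI-1640 with 10% FBS, 1% penicillin/streptomycin and 1% L-glutamine at 37 °C, 5% CO2. Seeded with compounds and incubated 96 h at 37 °C with TNF-α at 1 ng/mL. Viability read by CellTiter-Glo luminescence and normalized to DMSO-treated control. Mean ± SD of biological triplicates.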

[14] = biological target: Baculoviral IAP repeat-containing protein 2 (Homo sapiens) (UniProt Q13490); test: Induction of cIAP1 degradation in human MM1.S cells at 1 uM incubated for 16 hrs by western blot analysis; type: cell-based; summary of the method: as §2
[15] = biological target: von Hippel-Lindau disease tumor suppressor (Homo sapiens) (UniProt P40337); test: Induction of VHL30 degradation in human MM1.S cells assessed as remaining protein level at 0.1 uM incubated for 16 hrs by western blot analysis; type: cell-based; summary of the method: as §2
[16] = biological target: Baculoviral IAP repeat-containing protein 2 (Homo sapiens) (UniProt Q13490); test: Induction of cIAP1 degradation in human MM1.S cells assessed as remaining protein level at 0.1 uM incubated for 16 hrs by western blot analysis; type: cell-based
Summary of the method: (§4)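 Lysed, run on SDS-PAGE and transferred to PVDF. Probed with primary antibodies overnight at 4 °C, then HRP secondaries, with ECL detection. Band densitometry normalized to loading control and to DMSO-treated cells. Averages of at least three independent experiments.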

[17] = biological target: Baculoviral IAP repeat-containing protein 3 (Homo sapiens) (UniProt Q13489); test: Induction of cIAP2 degradation in human MM1.S cells assessed as remaining protein level at 0.1 uM incubated for 16 hrs by western blot analysis; type: cell-based; summary of the method: as §4
[18] = biological target: Protein cereblon/Zinc finger protein Aiolos (Homo sapiens) (UniProt Q96SW2+Q9UKT9); test: PROTAC activity at CRBN/IKZF3 in human MM1.S cells assessed as induction of IKZF3 degradation at 1 uM incubated for 16 hrs by western blot analysis; type: cell-based; summary of the method: as §2
[19] = biological target: T3, Protein cereblon/E3 ubiquitin-protein ligase XIAP (Homo sapiens); test: PROTAC activity at CRBN/IAP in human MM1.S cells assessed as induction of XIAP degradation at 1 uM incubated for 16 hrs by western blot analysis; type: cell-based; summary of the method: as §2
[20] = biological target: T1, von Hippel-Lindau disease tumor suppressor/Baculoviral IAP repeat-containing protein 2 (Homo sapiens); test: PROTAC activity at VHL/IAP in human MM1.S cells assessed as induction of cIAP1 degradation at 1 uM incubated for 16 hrs by western blot analysis; type: cell-based; summary of the method: as §3
[21] = biological target: T5, von Hippel-Lindau disease tumor suppressor/Baculoviral IAP repeat-containing protein 3 (Homo sapiens); test: PROTAC activity at VHL/IAP in human MM1.S cells assessed as induction of cIAP2 degradation at 10 nM incubated for 16 hrs by western blot analysis; type: cell-based; summary of the method: as §3
[22] = biological target: T5, von Hippel-Lindau disease tumor suppressor/Baculoviral IAP repeat-containing protein 3 (Homo sapiens); test: PROTAC activity at VHL/IAP in human MM1.S cells assessed as induction of cIAP2 degradation at 1 uM incubated for 16 hrs by western blot analysis; type: cell-based; summary of the method: as §3
[23] = biological target: T2, von Hippel-Lindau disease tumor suppressor/E3 ubiquitin-protein ligase XIAP (Homo sapiens); test: PROTAC activity at VHL/IAP in human MM1.S cells assessed as induction of XIAP degradation at 1 uM incubated for 16 hrs by western blot analysis; type: cell-based; summary of the method: as §3
[24] = biological target: T2, von Hippel-Lindau disease tumor suppressor/E3 ubiquitin-protein ligase XIAP (Homo sapiens); test: PROTAC activity at VHL/IAP in human MM1.S cells assessed as induction of XIAP degradation at 10 nM incubated for 16 hrs by western blot analysis; type: cell-based; summary of the method: as §3
[25] = biological target: T1, von Hippel-Lindau disease tumor suppressor/Baculoviral IAP repeat-containing protein 2 (Homo sapiens); test: PROTAC activity at VHL/IAP in human MM1.S cells assessed as induction of cIAP1 degradation at 10 nM incubated for 16 hrs by western blot analysis; type: cell-based; summary of the method: as §3

T5 sequence (P40337 whole entry, looked up): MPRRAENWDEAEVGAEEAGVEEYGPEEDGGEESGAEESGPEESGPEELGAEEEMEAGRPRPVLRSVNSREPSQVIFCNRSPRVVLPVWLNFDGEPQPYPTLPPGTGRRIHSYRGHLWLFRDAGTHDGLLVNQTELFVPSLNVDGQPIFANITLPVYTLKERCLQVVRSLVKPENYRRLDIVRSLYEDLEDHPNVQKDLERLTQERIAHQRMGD
T5 sequence (Q13489 whole entry, looked up): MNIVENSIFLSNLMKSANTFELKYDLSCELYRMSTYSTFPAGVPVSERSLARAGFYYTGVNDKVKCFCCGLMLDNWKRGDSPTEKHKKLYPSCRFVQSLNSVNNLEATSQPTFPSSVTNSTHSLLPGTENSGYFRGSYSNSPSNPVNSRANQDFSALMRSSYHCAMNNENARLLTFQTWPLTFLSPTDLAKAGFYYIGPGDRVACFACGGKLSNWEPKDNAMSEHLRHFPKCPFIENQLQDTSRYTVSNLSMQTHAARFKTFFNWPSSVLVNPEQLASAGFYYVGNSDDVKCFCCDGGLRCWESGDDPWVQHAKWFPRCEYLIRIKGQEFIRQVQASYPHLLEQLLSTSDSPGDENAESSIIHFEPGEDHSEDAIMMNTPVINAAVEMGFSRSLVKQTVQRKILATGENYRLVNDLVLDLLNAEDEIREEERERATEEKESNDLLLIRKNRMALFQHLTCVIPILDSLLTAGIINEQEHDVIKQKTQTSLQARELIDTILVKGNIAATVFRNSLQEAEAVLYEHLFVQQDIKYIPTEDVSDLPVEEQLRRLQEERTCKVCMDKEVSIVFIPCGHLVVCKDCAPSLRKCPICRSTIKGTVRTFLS
T1 sequence (P40337 whole entry, looked up): as the sequence (P40337 whole entry, looked up) above
T1 sequence (Q13490 whole entry, looked up): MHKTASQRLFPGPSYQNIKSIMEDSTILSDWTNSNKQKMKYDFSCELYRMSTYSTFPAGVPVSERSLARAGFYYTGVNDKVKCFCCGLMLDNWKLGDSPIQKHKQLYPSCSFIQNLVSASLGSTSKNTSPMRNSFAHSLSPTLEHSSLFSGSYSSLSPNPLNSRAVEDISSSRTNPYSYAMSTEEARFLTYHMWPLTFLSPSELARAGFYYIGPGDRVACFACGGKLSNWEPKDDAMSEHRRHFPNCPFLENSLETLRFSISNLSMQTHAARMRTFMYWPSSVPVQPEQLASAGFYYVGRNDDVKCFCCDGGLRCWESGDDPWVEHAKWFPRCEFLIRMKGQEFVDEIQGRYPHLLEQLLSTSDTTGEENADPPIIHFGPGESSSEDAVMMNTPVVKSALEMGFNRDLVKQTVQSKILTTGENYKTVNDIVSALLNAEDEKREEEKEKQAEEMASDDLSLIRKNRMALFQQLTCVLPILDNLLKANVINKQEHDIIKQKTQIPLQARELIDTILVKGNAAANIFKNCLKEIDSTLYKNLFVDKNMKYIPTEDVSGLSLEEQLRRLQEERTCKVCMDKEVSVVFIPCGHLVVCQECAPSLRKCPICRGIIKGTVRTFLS
T2 sequence (P40337 whole entry, looked up): as the sequence (P40337 whole entry, looked up) above
T2 sequence (P98170 whole entry, looked up): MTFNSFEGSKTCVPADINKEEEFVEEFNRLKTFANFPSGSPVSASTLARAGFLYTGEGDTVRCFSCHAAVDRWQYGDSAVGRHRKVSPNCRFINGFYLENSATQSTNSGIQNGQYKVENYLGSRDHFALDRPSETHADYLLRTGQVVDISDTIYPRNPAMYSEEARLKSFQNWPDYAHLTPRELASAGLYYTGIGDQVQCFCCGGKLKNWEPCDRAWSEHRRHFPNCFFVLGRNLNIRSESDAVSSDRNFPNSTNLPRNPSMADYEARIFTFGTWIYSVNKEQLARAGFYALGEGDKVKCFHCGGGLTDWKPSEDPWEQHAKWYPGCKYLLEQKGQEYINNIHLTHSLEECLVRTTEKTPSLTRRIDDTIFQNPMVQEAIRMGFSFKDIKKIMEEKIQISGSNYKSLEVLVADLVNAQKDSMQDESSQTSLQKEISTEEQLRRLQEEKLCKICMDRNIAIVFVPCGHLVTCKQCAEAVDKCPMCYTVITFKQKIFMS
Sequence of Baculoviral IAP repeat-containing protein 2 (Homo sapiens) (Q13490 whole entry): as the sequence (Q13490 whole entry, looked up) above
T4 sequence (P40337 whole entry, looked up): as the sequence (P40337 whole entry, looked up) above
T4 sequence (P98170 whole entry, looked up): as the sequence (P98170 whole entry, looked up) above
T4 sequence (Q13489 whole entry, looked up): as the sequence (Q13489 whole entry, looked up) above
T4 sequence (Q13490 whole entry, looked up): as the sequence (Q13490 whole entry, looked up) above
T3 sequence (P98170 whole entry, looked up): as the sequence (P98170 whole entry, looked up) above
T3 sequence (Q96SW2 whole entry, looked up): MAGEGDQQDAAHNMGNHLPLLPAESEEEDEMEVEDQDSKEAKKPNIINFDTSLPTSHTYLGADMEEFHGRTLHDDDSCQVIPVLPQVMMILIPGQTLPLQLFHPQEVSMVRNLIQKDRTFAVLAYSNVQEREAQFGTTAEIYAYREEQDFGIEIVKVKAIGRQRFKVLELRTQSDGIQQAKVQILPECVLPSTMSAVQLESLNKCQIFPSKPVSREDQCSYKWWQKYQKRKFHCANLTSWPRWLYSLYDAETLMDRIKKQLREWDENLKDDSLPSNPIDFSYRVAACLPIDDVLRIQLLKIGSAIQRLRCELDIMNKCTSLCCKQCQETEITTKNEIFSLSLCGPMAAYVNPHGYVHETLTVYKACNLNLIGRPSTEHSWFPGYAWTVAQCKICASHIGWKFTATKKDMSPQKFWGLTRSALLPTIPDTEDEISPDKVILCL
Sequence of Protein cereblon/Zinc finger protein Aiolos (Homo sapiens) (Q96SW2 whole entry, looked up): as above
Sequence of Protein cereblon/Zinc finger protein Aiolos (Homo sapiens) (Q9UKT9 whole entry, looked up): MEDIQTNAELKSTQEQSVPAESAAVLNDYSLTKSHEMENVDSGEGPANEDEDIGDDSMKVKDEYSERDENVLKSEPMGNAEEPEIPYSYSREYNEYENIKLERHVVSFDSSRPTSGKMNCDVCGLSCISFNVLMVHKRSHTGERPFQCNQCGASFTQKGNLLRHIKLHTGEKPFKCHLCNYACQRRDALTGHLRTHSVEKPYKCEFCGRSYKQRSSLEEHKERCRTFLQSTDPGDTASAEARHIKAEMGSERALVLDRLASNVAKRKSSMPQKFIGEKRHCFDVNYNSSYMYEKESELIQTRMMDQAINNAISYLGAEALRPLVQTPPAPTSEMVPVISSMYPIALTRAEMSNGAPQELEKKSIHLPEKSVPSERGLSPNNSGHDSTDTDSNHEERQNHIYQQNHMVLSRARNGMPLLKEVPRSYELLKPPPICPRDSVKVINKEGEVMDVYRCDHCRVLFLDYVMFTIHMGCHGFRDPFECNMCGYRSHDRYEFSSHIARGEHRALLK
Sequence of von Hippel-Lindau disease tumor suppressor (Homo sapiens) (P40337 whole entry, looked up): as the sequence (P40337 whole entry, looked up) above
Sequence of Protein cereblon-IAP (Homo sapiens) (P98170 whole entry, looked up): as the sequence (P98170 whole entry, looked up) above
Sequence of Protein cereblon-IAP (Homo sapiens) (Q13489 whole entry, looked up): as the sequence (Q13489 whole entry, looked up) above
Sequence of Protein cereblon-IAP (Homo sapiens) (Q13490 whole entry, looked up): as the sequence (Q13490 whole entry, looked up) above
Sequence of Protein cereblon-IAP (Homo sapiens) (Q96SW2 whole entry, looked up): as the sequence (Q96SW2 whole entry, looked up) above
Sequence of Protein cereblon/Baculoviral IAP repeat-containing protein 3 (Homo sapiens) (Q13489 whole entry, looked up): as the sequence (Q13489 whole entry, looked up) above
Sequence of Protein cereblon/Baculoviral IAP repeat-containing protein 3 (Homo sapiens) (Q96SW2 whole entry, looked up): as the sequence (Q96SW2 whole entry, looked up) above
Sequence of Baculoviral IAP repeat-containing protein 3 (Homo sapiens) (Q13489 whole entry): as the sequence (Q13489 whole entry, looked up) above
Sequence of Protein cereblon/Baculoviral IAP repeat-containing protein 2 (Homo sapiens) (Q13490 whole entry, looked up): as the sequence (Q13490 whole entry, looked up) above
Sequence of Protein cereblon/Baculoviral IAP repeat-containing protein 2 (Homo sapiens) (Q96SW2 whole entry, looked up): as the sequence (Q96SW2 whole entry, looked up) above

SMILES: CN[C@@H](C)C(=O)N[C@H](C(=O)N1C[C@@H](Oc2cccc(OCCCCCCCC(=O)N[C@H](C(=O)N3C[C@H](O)C[C@H]3C(=O)NCc3ccc(-c4scnc4C)cc3)C(C)(C)C)c2)C[C@H]1C(=O)N[C@@H]1CCCc2ccccc21)C1CCCCC1
- Activity [1]: Active
- Activity [2]: Active
- Activity [3]: Active

SMILES: CN[C@@H](C)C(=O)N[C@H](C(=O)N1C[C@@H](Oc2cccc(OCCCCCCCCNc3cccc4c3C(=O)N(C3CCC(=O)NC3=O)C4=O)c2)C[C@H]1C(=O)N[C@@H]1CCCc2ccccc21)C1CCCCC1 (some centres not stated)
- Activity [4]: 4%
- Activity [5]: 90%
- Activity [6]: 14%
- Activity [7]: 5%

SMILES: CN[C@@H](C)C(=O)N[C@H](C(=O)N1C[C@@H](Oc2cccc(OCCOCCOCC(=O)N[C@H](C(=O)N3C[C@H](O)C[C@H]3C(=O)NCc3ccc(-c4scnc4C)cc3)C(C)(C)C)c2)C[C@H]1C(=O)N[C@@H]1CCCc2ccccc21)C1CCCCC1
- Activity [1]: Active
- Activity [2]: Active
- Activity [3]: Active

SMILES: CN[C@@H](C)C(=O)N[C@H](C(=O)N1C[C@@H](Oc2cccc(OCCCCOCCCC(=O)N[C@H](C(=O)N3C[C@H](O)C[C@H]3C(=O)NCc3ccc(-c4scnc4C)cc3)C(C)(C)C)c2)C[C@H]1C(=O)N[C@@H]1CCCc2ccccc21)C1CCCCC1
- Activity [8]: Active

SMILES: CN[C@@H](C)C(=O)N[C@H](C(=O)N1C[C@@H](Oc2cccc(OCCCCC(=O)N[C@H](C(=O)N3C[C@H](O)C[C@H]3C(=O)NCc3ccc(-c4scnc4C)cc3)C(C)(C)C)c2)C[C@H]1C(=O)N[C@@H]1CCCc2ccccc21)C1CCCCC1
- Activity [9]: Active
- Activity [10]: Active
- Activity [11]: Active
- Activity [12]: 38%

SMILES: CN[C@@H](C)C(=O)N[C@H](C(=O)N1C[C@@H](Oc2cccc(OCCCCC(=O)N[C@H](C(=O)N3C[C@@H](O)C[C@H]3C(=O)NCc3ccc(-c4scnc4C)cc3)C(C)(C)C)c2)C[C@H]1C(=O)N[C@@H]1CCCc2ccccc21)C1CCCCC1
- IC50 [13]: > 5 µM

SMILES: CN[C@@H](C)C(=O)N[C@H](C(=O)N1C[C@@H](Oc2ccccc2)C[C@H]1C(=O)N[C@@H]1CCCc2ccccc21)C1CCCCC1
- Activity [14]: Active
- Activity [15]: 72%
- Activity [16]: 7%
- Activity [17]: 47%

SMILES: CN[C@@H](C)C(=O)N[C@H](C(=O)N1C[C@@H](Oc2cccc(OCCCCCOCCCCCOCCCCCCNc3cccc4c3C(=O)N(C3CCC(=O)NC3=O)C4=O)c2)C[C@H]1C(=O)N[C@@H]1CCCc2ccccc21)C1CCCCC1 (some centres not stated)
- Activity [18]: Active

SMILES: CN[C@@H](C)C(=O)N[C@H](C(=O)N1C[C@@H](Oc2cccc(OCCCCOCCCCNc3cccc4c3C(=O)N(C3CCC(=O)NC3=O)C4=O)c2)C[C@H]1C(=O)N[C@@H]1CCCc2ccccc21)C1CCCCC1 (some centres not stated)
- Activity [18]: Active

SMILES: CN[C@@H](C)C(=O)N[C@H](C(=O)N1C[C@@H](Oc2cccc(OCCOCCCCCCOCCCCCCNc3cccc4c3C(=O)N(C3CCC(=O)N(C)C3=O)C4=O)c2)C[C@H]1C(=O)N[C@@H]1CCCc2ccccc21)C1CCCCC1 (some centres not stated)
- Activity [19]: inactive

SMILES: CN[C@@H](C)C(=O)N[C@H](C(=O)N1C[C@@H](Oc2cccc(OCCCCCCOCCCCCCOCCCCCCOc3cc(-c4scnc4C)ccc3CNC(=O)[C@@H]3C[C@@H](O)CN3C(=O)[C@H](C(C)C)N3Cc4ccccc4C3=O)c2)C[C@H]1C(=O)N[C@@H]1CCCc2ccccc21)C1CCCCC1
- Activity [20]: Active
- Activity [21]: inactive
- Activity [22]: Active
- Activity [23]: Active
- Activity [24]: inactive
- Activity [25]: inactive

SMILES: CN[C@@H](C)C(=O)N[C@H](C(=O)N1CC(Oc2cccc(OCCCCCCOCCCCCCOCC(=O)N[C@H](C(=O)N3C[C@H](O)C[C@H]3C(=O)NCc3ccc(-c4scnc4C)cc3)C(C)(C)C)c2)C[C@H]1C(=O)N[C@@H]1CCCc2ccccc21)C1CCCCC1 (single isomer, unassigned)
- Activity [1]: Active
- Activity [2]: Active
- Activity [3]: Active
